Test results taken from ChEMBL document CHEMBL1142636 (2000).

What was measured:
[1] = tested on: SNB-75; assay: Growth inhibition of human SNB75 cells; type: functional; settings: read-out: pLC50 (the source's name) (converted)
Procedure, shortened: (§1)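 Tested at the NCI in its human disease-oriented in vitro screen of 60 tumour cell lines, following the Monks et al. methods. Activity is expressed as GI50, given as log molar values.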

[2] = tested on: UO-31; assay: Growth inhibition of human UO31 cells; type: functional; settings: read-out: pLC50 (the source's name) (converted); procedure, shortened: as §1
[3] = tested on: U-251; assay: Growth inhibition of human U251 cells; type: functional; settings: read-out: pLC50 (the source's name) (converted); procedure, shortened: as §1
[4] = tested on: SR; assay: Growth inhibition of human SR cells; type: functional; procedure, shortened: as §1
[5] = tested on: HCT-15; assay: Growth inhibition of human HCT15 cells; type: functional; settings: read-out: pLC50 (the source's name) (converted)
[6] = tested on: Malme-3M; assay: Growth inhibition of human MALME-3M cells; type: functional; settings: read-out: pLC50 (the source's name) (converted)
[7] = tested on: TK-10; assay: Growth inhibition of human TK10 cells; type: functional; settings: read-out: pLC50 (the source's name) (converted); procedure, shortened: as §1
[8] = Growth inhibition of human OVACR4 cells; type: functional; settings: read-out: pLC50 (the source's name) (converted)
[9] = tested on: MOLT-4; assay: Growth inhibition of human MOLT4 cells; type: functional
[10] = tested on: NCI-H460; assay: Growth inhibition of human NCI-H460 cells; type: functional
[11] = tested on: HCC 2998; assay: Growth inhibition of human HCC2998 cells; type: functional
[12] = tested on: EKVX; assay: Growth inhibition of human EKVX cells; type: functional; settings: read-out: pLC50 (the source's name) (converted)
[13] = tested on: SK-MEL-2; assay: Growth inhibition of human SK-MEL-2 cells; type: functional; settings: read-out: pLC50 (the source's name) (converted); procedure, shortened: as §1
[14] = tested on: NCI-H226; assay: Growth inhibition of human NCI-H226 cells; type: functional
[15] = Growth inhibition of human HL60(TB) cells; type: functional, HL-60(TB); settings: HL-60, read-out: pLC50 (the source's name) (converted)
[16] = tested on: UACC-62; assay: Growth inhibition of human UACC62 cells; type: functional; settings: read-out: pLC50 (the source's name) (converted); procedure, shortened: as §1
[17] = tested on: MDA-MB-231; assay: Growth inhibition of human MDA-MB-231 cells; type: functional; settings: read-out: pLC50 (the source's name) (converted)
[18] = Growth inhibition of human MCF7/ADR-RES cells; type: functional; settings: NCI/ADR-RES, read-out: pLC50 (the source's name) (converted)
[19] = tested on: COLO 205; assay: Growth inhibition of human COLO205 cells; type: functional
[20] = tested on: SK-MEL-28; assay: Growth inhibition of human SK-MEL-28 cells; type: functional; settings: read-out: pLC50 (the source's name) (converted); procedure, shortened: as §1
[21] = Growth inhibition of human OVACR5 cells; type: functional; settings: read-out: pLC50 (the source's name) (converted)
[22] = tested on: BT-549; assay: Growth inhibition of human BT549 cells; type: functional
[23] = tested on: K562; assay: Growth inhibition of human K562 cells; type: functional
[24] = tested on: SF-539; assay: Growth inhibition of human SF539 cells; type: functional; settings: read-out: pLC50 (the source's name) (converted); procedure, shortened: as §1
[25] = Growth inhibition of human OVACR8 cells; type: functional; settings: read-out: pLC50 (the source's name) (converted)
[26] = tested on: HOP-92; assay: Growth inhibition of human HOP92 cells; type: functional; settings: read-out: pLC50 (the source's name) (converted)
[27] = tested on: A498; assay: Growth inhibition of human A498 cells; type: functional; settings: read-out: pLC50 (the source's name) (converted)
[28] = tested on: DU-145; assay: Growth inhibition of human DU145 cells; type: functional; settings: read-out: pLC50 (the source's name) (converted)
[29] = tested on: SW-620; assay: Growth inhibition of human SW620 cells; type: functional; procedure, shortened: as §1
[30] = tested on: A549; assay: Growth inhibition of human A549 cells; type: functional
[31] = Growth inhibition of human LXFL529 cells; type: functional; settings: LXFL 529
[32] = Growth inhibition of human DMS144 cells; type: functional
[33] = tested on: HT-29; assay: Growth inhibition of human HT29 cells; type: functional
[34] = tested on: XF498; assay: Growth inhibition of human XF498 cells; type: functional; settings: read-out: pLC50 (the source's name) (converted); procedure, shortened: as §1
[35] = tested on: CCRF-CEM; assay: Growth inhibition of human CCRF-CEM cells; type: functional
[36] = tested on: IGROV-1; assay: Growth inhibition of human IGROV1 cells; type: functional; settings: read-out: pLC50 (the source's name) (converted)
[37] = tested on: HOP-62; assay: Growth inhibition of human HOP62 cells; type: functional
[38] = tested on: MDA-MB-435; assay: Growth inhibition of human MDA-MB-435 cells; type: functional
[39] = tested on: KM-20L2; assay: Growth inhibition of human KM20L2 cells; type: functional; settings: read-out: pLC50 (the source's name) (converted)
[40] = Growth inhibition of human RPMI8266 cells; type: functional; settings: read-out: pLC50 (the source's name) (converted)
[41] = tested on: PC-3; assay: Growth inhibition of human PC3 cells; type: functional; settings: read-out: pLC50 (the source's name) (converted)
[42] = tested on: LOX IMVI; assay: Growth inhibition of human LOX IMVI cells; type: functional; settings: read-out: pLC50 (the source's name) (converted)
[43] = tested on: SN12C; assay: Growth inhibition of human SN12C cells; type: functional; settings: read-out: pLC50 (the source's name) (converted); procedure, shortened: as §1
[44] = tested on: NCI-H23; assay: Growth inhibition of human NCI-H23 cells; type: functional
[45] = tested on: DMS-273; assay: Growth inhibition of human DMS273 cells; type: functional
[46] = tested on: CAKI-1; assay: Growth inhibition of human CAKI1 cells; type: functional; settings: read-out: pLC50 (the source's name) (converted)
[47] = tested on: SK-OV-3; assay: Growth inhibition of human SK-OV-3 cells; type: functional; settings: read-out: pLC50 (the source's name) (converted); procedure, shortened: as §1
[48] = tested on: M19-MEL; assay: Growth inhibition of human M19-MEL cells; type: functional; settings: read-out: pLC50 (the source's name) (converted)
[49] = tested on: T47D; assay: Growth inhibition of human T47D cells; type: functional; procedure, shortened: as §1
[50] = tested on: ACHN; assay: Growth inhibition of human ACHN cells; type: functional; settings: read-out: pLC50 (the source's name) (converted)
[51] = tested on: MCF7; assay: Growth inhibition of human MCF7 cells; type: functional; settings: read-out: pLC50 (the source's name) (converted)
[52] = tested on: DLD-1; assay: Growth inhibition of human DLD1 cells; type: functional
[53] = tested on: SF-268; assay: Growth inhibition of human SF268 cells; type: functional; procedure, shortened: as §1
[54] = tested on: M14; assay: Growth inhibition of human M14 cells; type: functional; settings: read-out: pLC50 (the source's name) (converted)
[55] = tested on: SF-295; assay: Growth inhibition of human SF295 cells; type: functional; settings: read-out: pLC50 (the source's name) (converted); procedure, shortened: as §1
[56] = tested on: Hs-578T; assay: Growth inhibition of human HS578T cells; type: functional; settings: read-out: pLC50 (the source's name) (converted)
[57] = tested on: SK-MEL-5; assay: Growth inhibition of human SK-MEL-5 cells; type: functional; settings: read-out: pLC50 (the source's name) (converted); procedure, shortened: as §1
[58] = tested on: HCT-116; assay: Growth inhibition of human HCT116 cells; type: functional; settings: read-out: pLC50 (the source's name) (converted)
[59] = Growth inhibition of human […] cells; type: functional; settings: read-out: pLC50 (the source's name) (converted)
[60] = tested on: SNB-19; assay: Growth inhibition of human SNB19 cells; type: functional; settings: read-out: pLC50 (the source's name) (converted); procedure, shortened: as §1
[61] = tested on: HOP-18; assay: Growth inhibition of human HOP18 cells; type: functional; settings: read-out: pLC50 (the source's name) (converted)
[62] = tested on: RXF 393; assay: Growth inhibition of human […] cells; type: functional; settings: read-out: pLC50 (the source's name) (converted)
[63] = tested on: 786-0; assay: Growth inhibition of human 786-0 cells; type: functional; settings: read-out: pLC50 (the source's name) (converted)
[64] = tested on: KM12; assay: Growth inhibition of human KM12 cells; type: functional; settings: read-out: pLC50 (the source's name) (converted)
[65] = tested on: NCI-H522; assay: Growth inhibition of human NCI-H522 cells; type: functional; settings: read-out: pLC50 (the source's name) (converted)
[66] = tested on: MDA-N; assay: Growth inhibition of human MDA-N cells; type: functional; settings: read-out: pLC50 (the source's name) (converted)
[67] = tested on: NCI-H322M; assay: Growth inhibition of human NCI-H322M cells; type: functional
[68] = tested on: UACC-257; assay: Growth inhibition of human UACC257 cells; type: functional; settings: read-out: pLC50 (the source's name) (converted); procedure, shortened: as §1

Cc1cc2c3ccccc3n3c2c2c1O[C@@]1(C)CC[C@H]([C@@H]2C1)C3(C)C
> 25.1 µM: CC50 [1] | CC50 [2] | CC50 [3] | LC50 [4] | CC50 [5] | CC50 [6] | CC50 [7] | CC50 [8] | LC50 [9] | LC50 [10] | LC50 [11] | CC50 [12] | CC50 [13] | LC50 [14] | CC50 [15] | CC50 [16] | CC50 [17] | CC50 [18] | LC50 [19] | CC50 [20] | CC50 [21] | LC50 [22] | LC50 [23] | CC50 [24] | CC50 [25] | CC50 [26] | CC50 [27] | CC50 [28] | LC50 [29] | LC50 [30] | LC50 [31] | LC50 [32] | LC50 [33] | CC50 [34] | LC50 [35] | CC50 [36] | LC50 [37] | LC50 [38] | CC50 [39] | CC50 [40] | CC50 [41] | CC50 [42] | CC50 [43] | LC50 [44] | LC50 [45] | CC50 [46] | CC50 [47] | CC50 [48] | LC50 [49] | CC50 [50] | CC50 [51] | LC50 [52] | LC50 [53] | CC50 [54] | CC50 [55] | CC50 [56] | CC50 [57] | CC50 [58] | CC50 [59] | CC50 [60] | CC50 [61] | CC50 [62] | CC50 [63] | CC50 [64] | CC50 [65] | CC50 [66] | LC50 [67] | CC50 [68]

C=C(C)C1CC2(C)CC1c1c(c(C)cc3c1[nH]c1ccccc13)O2 (stereo unspecified)
> 25.1 µM: CC50 [1] | CC50 [2] | CC50 [3] | LC50 [4] | CC50 [5] | CC50 [6] | CC50 [7] | CC50 [8] | LC50 [9] | LC50 [10] | LC50 [11] | CC50 [12] | CC50 [13] | LC50 [14] | CC50 [15] | CC50 [16] | CC50 [17] | CC50 [18] | LC50 [19] | CC50 [20] | CC50 [21] | LC50 [22] | LC50 [23] | CC50 [24] | CC50 [25] | CC50 [26] | CC50 [27] | CC50 [28] | LC50 [29] | LC50 [30] | LC50 [31] | LC50 [32] | LC50 [33] | CC50 [34] | LC50 [35] | CC50 [36] | LC50 [37] | LC50 [38] | CC50 [39] | CC50 [40] | CC50 [41] | CC50 [42] | CC50 [43] | LC50 [44] | LC50 [45] | CC50 [46] | CC50 [47] | CC50 [48] | LC50 [49] | CC50 [50] | CC50 [51] | LC50 [52] | LC50 [53] | CC50 [54] | CC50 [55] | CC50 [56] | CC50 [57] | CC50 [58] | CC50 [59] | CC50 [60] | CC50 [61] | CC50 [62] | CC50 [63] | CC50 [64] | CC50 [65] | CC50 [66] | LC50 [67] | CC50 [68]
